# In ChEMBL document CHEMBL1141044, “Synthesis and antipicornavirus activity of (R)- and (S)-1-[5-(4'-chlorobiphenyl-4-yloxy)-3-methylpentyl]-3-pyridin-4-yl-imidazolidin-2-one” (Bioorg Med Chem Lett, 2005):
# Experiments:
# [1] = Cytotoxicity against Human rhabdomyosarcoma cells using plaque reduction assay; assay type: functional
# Procedure, shortened: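 Cytotoxicity was measured in human rhabdomyosarcoma (RD) cells. Values are means of triplicate wells from experiments done at least twice.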
# [2] = test system: Enterovirus A71; assay: Inhibitory activity against Human enterovirus 71 strain 4643 using plaque reduction assay; assay type: functional, organism-based; conditions: Enterovirus A
# Procedure, shortened: (§1)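 EV71 strain 4643 titrated by plaque reduction in human rhabdomyosarcoma (RD) cells. Values are means of triplicate wells, and each experiment was run at least twice.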
# [3] = test system: rhinovirus A2; assay: Inhibitory activity against Human rhinovirus 2 using plaque reduction assay; assay type: functional, organism-based, Human rhinovirus sp.; conditions: Rhinovirus A
# Procedure, shortened: (§2)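 Panel screen by plaque reduction against representative human enteroviruses and rhinoviruses. Each value is a mean of triplicate wells, with all experiments performed at least twice.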
# [4] = test system: Coxsackievirus; assay: Inhibitory activity against Coxsackievirus A16 using plaque reduction assay; assay type: functional, organism-based; procedure, shortened: as §2
# [5] = test system: Echovirus; assay: Inhibitory activity against Echovirus 29 using plaque reduction assay; assay type: functional, organism-based; procedure, shortened: as §2
# [6] = test system: Coxsackievirus; assay: Inhibitory activity against Coxsackievirus B2 using plaque reduction assay; assay type: functional, organism-based; procedure, shortened: as §2
# [7] = test system: Enterovirus A71; assay: Inhibitory activity against Human Enterovirus 71 (2086) C using plaque reduction assay; assay type: functional, organism-based; conditions: Enterovirus A; procedure, shortened: as §2
# [8] = test system: Coxsackievirus; assay: Inhibitory activity against Coxsackievirus A24 using plaque reduction assay; assay type: functional, organism-based; procedure, shortened: as §2
# [9] = test system: Enterovirus A71; assay: Inhibitory activity against human enterovirus 71 strain 4643 using plaque reduction assay; assay type: functional, organism-based; conditions: Enterovirus A; procedure, shortened: as §1
# [10] = test system: Enterovirus A71; assay: Inhibitory activity against Human Enterovirus 71 (1743) B using plaque reduction assay; assay type: functional, organism-based; conditions: Enterovirus A; procedure, shortened: as §2
# [11] = test system: Coxsackievirus; assay: Inhibitory activity against Coxsackievirus A9 using plaque reduction assay; assay type: functional, organism-based; procedure, shortened: as §2
# [12] = test system: Coxsackievirus; assay: Inhibitory activity against Coxsackievirus B3 using plaque reduction assay; assay type: functional, organism-based; procedure, shortened: as §2
# [13] = test system: Coxsackievirus; assay: Inhibitory activity against Coxsackievirus B4 using plaque reduction assay; assay type: functional, organism-based; procedure, shortened: as §2
# [14] = test system: Coxsackievirus; assay: Inhibitory activity against Coxsackievirus B5 using plaque reduction assay; assay type: functional, organism-based; procedure, shortened: as §2
# [15] = test system: Enterovirus A71; assay: Inhibitory activity against Human Enterovirus 71 (4643) C using plaque reduction assay; assay type: functional, organism-based; conditions: Enterovirus A; procedure, shortened: as §2
# [16] = test system: rhinovirus B14; assay: Inhibitory activity against Human rhinovirus 14 using plaque reduction assay; assay type: functional, organism-based, Human rhinovirus sp.; conditions: Rhinovirus B; procedure, shortened: as §2
# [17] = test system: Coxsackievirus; assay: Inhibitory activity against Coxsackievirus B6 using plaque reduction assay; assay type: functional, organism-based; procedure, shortened: as §2
# [18] = test system: Coxsackievirus; assay: Inhibitory activity against Coxsackievirus B1 using plaque reduction assay; assay type: functional, organism-based; procedure, shortened: as §2
# [19] = test system: Enterovirus A71; assay: Inhibitory activity against Human Enterovirus 71 (2231) C using plaque reduction assay; assay type: functional, organism-based; conditions: Enterovirus A; procedure, shortened: as §2
# [20] = test system: Enterovirus A71; assay: Inhibitory activity against Human Enterovirus 71 (BrCr) A using plaque reduction assay; assay type: functional, organism-based; procedure, shortened: as §2
# [21] = test system: Enterovirus D68; assay: Inhibitory activity against Human Enterovirus 68 using plaque reduction assay; conditions: Enterovirus D
# [22] = test system: Enterovirus; assay: Inhibitory activity against Enterovirus 68 using plaque reduction assay; assay type: functional, organism-based; procedure, shortened: as §2
# [23] = test system: Coxsackievirus; assay: Inhibitory activity against Coxsackievirus A10 using plaque reduction assay; assay type: functional, organism-based; procedure, shortened: as §2
# [24] = test system: Enterovirus A71; assay: Inhibitory activity against human Enterovirus 71 (4643) C using plaque reduction assay; assay type: functional, organism-based; conditions: Enterovirus A; procedure, shortened: as §2
# [25] = test system: Enterovirus A71; assay: Inhibitory activity against human Enterovirus 71 (BrCr) A using plaque reduction assay; assay type: functional, organism-based; procedure, shortened: as §2
# [26] = test system: Enterovirus A71; assay: Inhibitory activity against human Enterovirus 71 (2231) C using plaque reduction assay; assay type: functional, organism-based; conditions: Enterovirus A; procedure, shortened: as §2
# [27] = test system: Enterovirus A71; assay: Inhibitory activity against human Enterovirus 71 (1743) B using plaque reduction assay; assay type: functional, organism-based; conditions: Enterovirus A; procedure, shortened: as §2
# [28] = test system: Enterovirus A71; assay: Inhibitory activity against human Enterovirus 71 (2086) C using plaque reduction assay; assay type: functional, organism-based; conditions: Enterovirus A; procedure, shortened: as §2
SMILES,CC50 [1],IC50 [2],IC50 [3],IC50 [4],IC50 [5],IC50 [6],IC50 [7],IC50 [8],IC50 [10],IC50 [11],IC50 [12],IC50 [13],IC50 [14],IC50 [15],IC50 [16],IC50 [17],IC50 [18],IC50 [19],IC50 [20],IC50 [22],other results
CC(C)(CCOc1ccc(-c2ccc(Cl)cc2)cc1)CCN1CCN(c2ccncc2)C1=O,> 25 µM,0.04 µM,–,–,–,–,–,–,–,–,–,–,–,–,–,–,–,–,–,–,–
C[C@H](CCOc1ccc(-c2ccc(Cl)cc2)cc1)CCN1CCN(c2ccncc2)C1=O,> 25 µM,0.003 µM,> 25 µM,6.92 µM,1.3 µM,> 25 µM,0.008 µM,> 25 µM,0.026 µM,0.019 µM,> 25 µM,1.25 µM,4.85 µM,0.003 µM,> 25 µM,> 25 µM,> 25 µM,0.024 µM,0.033 µM,–,IC50 [9]: 0.003 µM; IC50 [21]: > 25 µM
C[C@@H](CCOc1ccc(-c2ccc(Cl)cc2)cc1)CCN1CCN(c2ccncc2)C1=O,> 25 µM,0.033 µM,> 25 µM,> 25 µM,1.47 µM,> 25 µM,0.049 µM,> 25 µM,0.17 µM,0.15 µM,> 25 µM,2.05 µM,2.08 µM,0.033 µM,> 25 µM,> 25 µM,> 25 µM,0.16 µM,0.32 µM,> 25 µM,IC50 [23]: > 25 µM
O=C1N(CCCCCOc2ccc(-c3ccc(Cl)cc3)cc2)CCN1c1ccncc1,> 25 µM,0.054 µM,> 25 µM,> 25 µM,0.39 µM,> 25 µM,–,–,–,–,> 25 µM,1.3 µM,–,–,> 25 µM,> 25 µM,> 25 µM,–,–,> 25 µM,IC50 [24]: 0.054 µM; IC50 [25]: 0.13 µM; IC50 [26]: 0.092 µM; IC50 [27]: 0.092 µM; IC50 [28]: 0.043 µM; IC50 [23]: > 25 µM
